Results reported in ChEMBL document CHEMBL3792377, “Synthesis and characterization of a series of chiral alkoxymethyl morpholine analogs as dopamine receptor 4 (D4R) antagonists” (Bioorg Med Chem Lett, 2016).

Legend:
[1] = target: T1, D(4) dopamine receptor (Homo sapiens) (UniProt P21917); experiment: Displacement of [3H]-Spiperone from human recombinant dopamine D4 receptor expressed in CHOK1 cells at 10 uM relative to control; format: cell-based; conditions: CHO-K1
T1 sequence (whole entry): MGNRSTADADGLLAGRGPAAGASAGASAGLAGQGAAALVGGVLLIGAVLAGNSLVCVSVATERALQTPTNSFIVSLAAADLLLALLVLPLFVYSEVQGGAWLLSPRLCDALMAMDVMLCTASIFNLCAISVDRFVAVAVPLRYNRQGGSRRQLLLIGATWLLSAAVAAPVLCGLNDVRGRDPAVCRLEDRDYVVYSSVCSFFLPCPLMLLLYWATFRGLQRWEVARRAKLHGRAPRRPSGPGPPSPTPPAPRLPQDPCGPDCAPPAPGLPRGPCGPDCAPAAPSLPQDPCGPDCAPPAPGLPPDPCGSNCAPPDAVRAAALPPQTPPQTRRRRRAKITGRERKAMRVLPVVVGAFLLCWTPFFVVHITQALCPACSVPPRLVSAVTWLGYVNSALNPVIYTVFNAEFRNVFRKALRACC
Summary of the method: (§1)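 Radioligand binding at human D4 receptor using [3H]-spiperone, run as a contract assay in duplicate. IC50 and Ki were derived from concentration–response data. Single-point values are % inhibition of specific binding at 10 µM test compound.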

[2] = target: T2, D(2) dopamine receptor (Homo sapiens, UniProt P14416); experiment: Displacement of [3H]-Spiperone from human recombinant dopamine D2L receptor expressed in CHO cells at 10 uM relative to control; format: cell-based
Summary of the method: (§2)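 Off-target dopamine receptor radioligand binding (D1, D2L, D2S, D3, D5), run as a contract assay. Test compound at a single concentration of 10 µM, reported as % inhibition of specific binding, measured in duplicate.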

[3] = target: D(1A) dopamine receptor (Homo sapiens, UniProt P21728); experiment: Displacement of [3H]-SCH-23390 from human recombinant dopamine D1 receptor expressed in CHO cells at 10 uM relative to control; format: cell-based; summary of the method: as §2
[4] = target: T3, D(4) dopamine receptor (Homo sapiens, UniProt P21917); experiment: Displacement of [3H]-Spiperone from human recombinant dopamine D4 receptor expressed in CHOK1 cells; format: cell-based, CHO-K1; summary of the method: as §1
T3 sequence (P21917 whole entry): T1 sequence (whole entry)

[5] = target: T2, D(2) dopamine receptor; experiment: Displacement of [3H]-Spiperone from human recombinant dopamine D2S receptor expressed in CHO cells at 10 uM relative to control; format: cell-based; summary of the method: as §2
[6] = target: D(3) dopamine receptor (Homo sapiens, UniProt P35462); experiment: Displacement of [3H]-Spiperone from human recombinant dopamine D3 receptor expressed in CHO cells at 10 uM relative to control; format: cell-based; summary of the method: as §2
[7] = target: D(1B) dopamine receptor (Homo sapiens, UniProt P21918); experiment: Displacement of [3H]-SCH-23390 from human recombinant dopamine D5 receptor expressed in CHO cells at 10 uM relative to control; format: cell-based; summary of the method: as §2
[8] = Fraction unbound in human plasma by equilibrium dialysis method; format: ADME, cell-free
[9] = system: Plasma; experiment: Fraction unbound in rat plasma by equilibrium dialysis method; format: ADME, cell-free
[10] = Plasma concentration in rat at 0.25 mg/kg, iv administered through cassette dosing at 0.25 hrs; format: ADME, organism-based
[11] = Drug uptake in rat brain at 0.25 mg/kg, iv administered through cassette dosing at 0.25 hrs; format: ADME, organism-based; conditions: read-out: Drug uptake
[12] = Ratio of drug level in brain to plasma in rat at 0.25 mg/kg, iv administered through cassette dosing at 0.25 hrs; format: ADME, organism-based

Chain of D(1A) dopamine receptor (P21728 whole entry): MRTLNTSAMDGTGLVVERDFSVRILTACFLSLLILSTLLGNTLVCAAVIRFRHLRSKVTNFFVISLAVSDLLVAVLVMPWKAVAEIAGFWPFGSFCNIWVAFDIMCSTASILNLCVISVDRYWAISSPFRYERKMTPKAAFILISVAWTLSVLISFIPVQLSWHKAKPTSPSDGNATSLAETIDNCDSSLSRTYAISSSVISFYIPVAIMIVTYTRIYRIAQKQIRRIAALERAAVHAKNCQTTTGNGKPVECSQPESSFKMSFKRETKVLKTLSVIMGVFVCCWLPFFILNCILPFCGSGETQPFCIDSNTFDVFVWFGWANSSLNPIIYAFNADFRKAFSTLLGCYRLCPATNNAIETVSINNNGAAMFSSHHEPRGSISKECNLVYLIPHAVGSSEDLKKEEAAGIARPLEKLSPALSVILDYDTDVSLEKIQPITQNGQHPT
Chain of D(3) dopamine receptor (P35462 whole entry): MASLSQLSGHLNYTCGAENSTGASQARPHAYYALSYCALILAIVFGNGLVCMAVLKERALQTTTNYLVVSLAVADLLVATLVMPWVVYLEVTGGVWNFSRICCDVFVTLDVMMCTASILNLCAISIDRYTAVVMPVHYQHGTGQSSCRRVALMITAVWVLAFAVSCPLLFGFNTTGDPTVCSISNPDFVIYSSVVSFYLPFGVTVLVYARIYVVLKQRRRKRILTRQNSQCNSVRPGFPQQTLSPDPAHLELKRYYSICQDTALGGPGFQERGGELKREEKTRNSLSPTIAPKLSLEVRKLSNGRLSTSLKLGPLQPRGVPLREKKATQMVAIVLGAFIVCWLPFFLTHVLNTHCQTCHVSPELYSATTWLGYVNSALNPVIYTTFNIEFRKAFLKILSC
Chain of D(1B) dopamine receptor (P21918 whole entry): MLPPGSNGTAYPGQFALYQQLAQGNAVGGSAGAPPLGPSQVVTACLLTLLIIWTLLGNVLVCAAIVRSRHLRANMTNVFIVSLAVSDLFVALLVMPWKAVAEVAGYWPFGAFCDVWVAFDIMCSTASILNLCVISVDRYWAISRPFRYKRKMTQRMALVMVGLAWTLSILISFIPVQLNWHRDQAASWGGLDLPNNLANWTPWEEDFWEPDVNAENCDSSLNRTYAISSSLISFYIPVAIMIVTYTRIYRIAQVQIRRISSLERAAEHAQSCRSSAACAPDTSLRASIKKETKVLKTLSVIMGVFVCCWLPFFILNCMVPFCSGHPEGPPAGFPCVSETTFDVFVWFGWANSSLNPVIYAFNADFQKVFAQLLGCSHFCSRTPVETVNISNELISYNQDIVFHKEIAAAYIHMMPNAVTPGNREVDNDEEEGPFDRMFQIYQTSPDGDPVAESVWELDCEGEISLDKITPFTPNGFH
T2 sequence (P14416 whole entry): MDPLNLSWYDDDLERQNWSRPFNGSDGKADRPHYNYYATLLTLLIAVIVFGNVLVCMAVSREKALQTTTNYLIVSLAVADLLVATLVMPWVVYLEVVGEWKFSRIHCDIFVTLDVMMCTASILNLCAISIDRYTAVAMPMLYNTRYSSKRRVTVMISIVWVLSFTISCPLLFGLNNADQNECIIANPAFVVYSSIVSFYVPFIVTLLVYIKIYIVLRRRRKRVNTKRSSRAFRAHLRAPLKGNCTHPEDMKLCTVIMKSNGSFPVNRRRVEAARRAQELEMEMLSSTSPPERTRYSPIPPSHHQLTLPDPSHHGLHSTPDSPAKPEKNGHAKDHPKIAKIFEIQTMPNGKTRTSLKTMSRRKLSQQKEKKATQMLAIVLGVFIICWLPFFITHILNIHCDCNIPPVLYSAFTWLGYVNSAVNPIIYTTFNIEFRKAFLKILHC

| Structure (SMILES) | inhibition [1] | inhibition [2] | inhibition [3] | IC50 [4] | Ki [4] | inhibition [5] | inhibition [6] | inhibition [7] | Fu [8] | Fu [9] | concentration at 0.25 h [10] | concentration at 0.25 h [11] | Kp [12] |
| --- | --- | --- | --- | --- | --- | --- | --- | --- | --- | --- | --- | --- | --- |
| COc1ccc(CN2CCO[C@H](COc3ccccn3)C2)cc1 | 57% | – | – | – | – | – | – | – | – | – | – | – | – |
| COc1ccc(CN2CCO[C@H](COc3ccccn3)C2)cc1Cl | 37% | – | – | – | – | – | – | – | – | – | – | – | – |
| COc1cc(CN2CCO[C@H](COc3ccccn3)C2)ccc1Cl | 34% | – | – | – | – | – | – | – | – | – | – | – | – |
| Fc1ccc(OC[C@@H]2CN(Cc3ccc(Cl)cc3)CCO2)cc1 | – | 83% | < 50% | 0.038 µM | 0.0104 µM | 79% | 51% | < 50% | – | – | – | – | – |
| COc1cc(CN2CCO[C@H](COc3cccc(F)c3)C2)ccc1Cl | – | – | – | 0.037 µM | 0.0101 µM | < 50% | – | – | 0.011 | 0.014 | – | – | – |
| COc1cc(CN2CCO[C@H](COc3cccc(F)n3)C2)ccc1Cl | -3% | – | – | – | – | – | – | – | – | – | – | – | – |
| Clc1ccc(CN2CCO[C@H](COc3ccccc3)C2)cc1 | – | – | – | 0.15 µM | 0.042 µM | – | – | – | 0.007 | 0.007 | 42.5 ng/mL | 197 ng/g | 4.62 |
| COc1ccc(CN2CCO[C@H](COc3ccc(F)cc3)C2)cc1 | – | 88% | < 50% | 0.047 µM | 0.0131 µM | 82% | 76% | < 50% | – | – | – | – | – |
| COc1ccc(CN2CCO[C@H](COc3ncccn3)C2)cc1 | 8% | – | – | – | – | – | – | – | – | – | – | – | – |
| COc1ccc(CN2CCO[C@@H](COc3ccccc3)C2)cc1Cl | 35% | – | – | – | – | – | – | – | – | – | – | – | – |
| Cn1ncc2cc(CN3CCO[C@H](COc4ccccc4)C3)ccc21 | – | – | – | 0.17 µM | 0.047 µM | – | – | – | 0.039 | 0.074 | 37.3 ng/mL | 83.1 ng/g | 2.23 |
| Clc1ccc(CN2CCO[C@H](COc3cncnc3)C2)cc1 | 76% | – | – | – | – | – | – | – | – | – | – | – | – |
| Cc1ccc(CN2CCO[C@H](COc3ccccc3)C2)cc1C | – | – | – | 0.045 µM | 0.0123 µM | < 50% | – | – | – | – | – | – | – |
| COc1ccc(CN2CCO[C@H](COc3cncnc3)C2)cc1 | -4% | – | – | – | – | – | – | – | – | – | – | – | – |
| Fc1ccc2c(CN3CCO[C@H](COc4ccccc4)C3)c[nH]c2c1 | – | 78% | < 50% | 0.0189 µM | 0.0052 µM | 76% | < 50% | < 50% | 0.017 | 0.047 | – | – | – |
| COc1ccc(CN2CCO[C@H](COc3cccc(F)c3)C2)cc1Cl | – | – | – | 0.039 µM | 0.0108 µM | < 50% | – | – | 0.006 | 0.013 | – | – | – |
| c1ccc(OC[C@@H]2CN(Cc3n[nH]c4ccccc34)CCO2)cc1 | – | – | – | 0.065 µM | 0.0181 µM | < 50% | – | – | – | – | – | – | – |
| COc1cc(CN2CCO[C@H](COc3ccccc3)C2)ccc1Cl | – | 52% | < 50% | 0.042 µM | 0.0116 µM | 60% | < 50% | < 50% | 0.01 | 0.025 | – | – | – |
| c1ccc(OC[C@@H]2CN(Cc3ncn4ccccc34)CCO2)cc1 | – | – | – | 0.13 µM | 0.035 µM | < 50% | – | – | – | – | – | – | – |
| Clc1ccc(CN2CCO[C@H](COc3ncccn3)C2)cc1 | 31% | – | – | – | – | – | – | – | – | – | – | – | – |
| Clc1ccc(CN2CCO[C@H](COc3cccc(Cl)n3)C2)cc1 | – | – | – | 0.1 µM | 0.029 µM | – | – | – | 0.004 | 0.008 | – | – | – |
| Clc1ccc(CN2CCO[C@H](COc3ccccc3)C2)cc1Cl | – | – | – | 0.097 µM | 0.027 µM | – | – | – | 0.002 | 0.006 | – | – | – |
| COc1ccc(CN2CCO[C@H](COc3ccccc3)C2)cc1F | – | 78% | < 50% | 0.056 µM | 0.0143 µM | 76% | < 50% | < 50% | 0.031 | 0.037 | 14.7 ng/mL | 108 ng/g | 7.38 |
| Fc1ccc2c(CN3CCO[C@H](COc4cccc(F)n4)C3)c[nH]c2c1 | – | – | – | 0.076 µM | 0.021 µM | < 50% | – | – | 0.009 | 0.015 | – | – | – |
| c1ccc(OC[C@@H]2CN(Cc3ccc4[nH]ccc4c3)CCO2)cc1 | – | 64% | < 50% | 0.058 µM | 0.0159 µM | 64% | < 50% | < 50% | 0.035 | 0.069 | – | – | – |
| c1ccc(OC[C@@H]2CN(Cc3cn4ccccc4n3)CCO2)cc1 | – | – | – | 0.59 µM | 0.16 µM | – | – | – | 0.057 | 0.215 | – | – | – |
| COc1ccc(CN2CCO[C@H](COc3ccccc3)C2)cc1Cl | – | – | – | 0.038 µM | 0.0104 µM | < 50% | – | – | 0.01 | 0.019 | – | – | – |
| COc1ccc2c(CN3CCO[C@H](COc4ccccc4)C3)c[nH]c2c1 | – | 87% | < 50% | 0.0195 µM | 0.0054 µM | 82% | 70% | < 50% | 0.037 | 0.075 | – | – | – |
| Clc1ccc2c(CN3CCO[C@H](COc4ccccc4)C3)c[nH]c2c1 | – | 94% | < 50% | 0.008 µM | 0.0022 µM | 93% | 70% | < 50% | 0.006 | 0.01 | 74.8 ng/mL | 246 ng/g | 3.29 |
